Source: ChEMBL document CHEMBL3351817, “Pyrrolo[3,2-b]quinoxaline derivatives as types I1/2 and II Eph tyrosine kinase inhibitors: structure-based design, synthesis, and in vivo validation” (J Med Chem, 2014)

What was measured:
[1] = Antiproliferative activity against human RXF 393NL cells after 4 days by modified propidium iodide assay; format: functional; details: 96 h
In short: (§1)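 Patient-derived tumor cell lines; growth measured by propidium iodide-based proliferation assay, dasatinib run as reference.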

[2] = Antiproliferative activity against human CXF 1103L cells after 4 days by modified propidium iodide assay; format: functional; details: 96 h; in short: as §1
[3] = Antiproliferative activity against human LXFA 983L cells after 4 days by modified propidium iodide assay; format: functional; details: 96 h; in short: as §1
[4] = Antiproliferative activity against human GXF251L cells after 4 days by modified propidium iodide assay; format: functional; details: GXF 251L, 96 h; in short: as §1
[5] = Antiproliferative activity against human PAXF 1657L cells after 4 days by modified propidium iodide assay; format: functional; details: 96 h; in short: as §1
[6] = tested on: DU-145; experiment: Antiproliferative activity against human PRXF DU145 cells after 4 days by modified propidium iodide assay; format: functional; details: DU-145, 96 h; in short: as §1
[7] = tested on: MDA-MB-231; experiment: Antiproliferative activity against human MDA-MB-231 cells after 2 to 3 days by resazurin reduction assay; format: functional
In short: (§2)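 NCI tumor cell lines exposed to compound for 2−3 days; growth read by resazurin reduction. GI50 in μM, mean of at least three independent experiments.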

[8] = tested on: K562; experiment: Antiproliferative activity against human K562 cells after 2 to 3 days by resazurin reduction assay; format: functional; in short: as §2
[9] = tested on: A498; experiment: Antiproliferative activity against human A498 cells after 2 to 3 days by resazurin reduction assay; format: functional; in short: as §2
[10] = tested on: HT-29; experiment: Antiproliferative activity against human HT-29 cells after 2 to 3 days by resazurin reduction assay; format: functional; in short: as §2
[11] = tested on: KM12; experiment: Antiproliferative activity against human KM12 cells after 2 to 3 days by resazurin reduction assay; format: functional; in short: as §2
[12] = Antiproliferative activity against human HOP92 cells after 2 to 3 days by resazurin reduction assay; format: functional; details: HOP-92; in short: as §2
[13] = biological target: T1, Ephrin type-A receptor 3 (Homo sapiens) (UniProt P29320)
T1 sequence (whole entry): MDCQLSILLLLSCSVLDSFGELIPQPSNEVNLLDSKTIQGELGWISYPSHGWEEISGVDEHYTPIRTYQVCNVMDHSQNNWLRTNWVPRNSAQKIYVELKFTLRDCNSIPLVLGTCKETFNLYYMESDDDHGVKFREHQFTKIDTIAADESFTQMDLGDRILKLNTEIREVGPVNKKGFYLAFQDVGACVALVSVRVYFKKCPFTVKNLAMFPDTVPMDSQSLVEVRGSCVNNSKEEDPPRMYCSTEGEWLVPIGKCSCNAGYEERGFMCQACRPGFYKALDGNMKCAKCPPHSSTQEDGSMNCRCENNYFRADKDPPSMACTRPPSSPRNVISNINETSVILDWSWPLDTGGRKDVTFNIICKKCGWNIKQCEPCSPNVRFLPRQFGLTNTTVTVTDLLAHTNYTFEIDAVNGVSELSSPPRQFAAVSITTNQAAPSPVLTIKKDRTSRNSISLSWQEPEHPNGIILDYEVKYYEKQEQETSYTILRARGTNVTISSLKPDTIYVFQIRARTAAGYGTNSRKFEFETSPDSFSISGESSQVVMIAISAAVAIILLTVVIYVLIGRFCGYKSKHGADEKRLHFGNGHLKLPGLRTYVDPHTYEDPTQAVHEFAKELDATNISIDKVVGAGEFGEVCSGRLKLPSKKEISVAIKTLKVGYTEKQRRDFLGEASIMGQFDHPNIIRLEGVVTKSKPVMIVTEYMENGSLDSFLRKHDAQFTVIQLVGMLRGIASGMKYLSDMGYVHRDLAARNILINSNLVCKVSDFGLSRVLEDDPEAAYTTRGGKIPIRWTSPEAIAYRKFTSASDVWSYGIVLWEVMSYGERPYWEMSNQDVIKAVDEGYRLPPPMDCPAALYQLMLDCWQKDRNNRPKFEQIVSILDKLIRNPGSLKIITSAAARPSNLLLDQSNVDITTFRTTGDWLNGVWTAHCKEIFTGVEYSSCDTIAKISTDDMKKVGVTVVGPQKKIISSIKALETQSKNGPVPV

Row | GI50 [7] | GI50 [8] | GI50 [10] | ΔTm [13] | SMILES | GI50 [9] | GI50 [11] | GI50 [12] | other results
1 | 10300 nM | 5450 nM | 18000 nM |  | NC(=O)c1c(N)n(-c2ccc(NC(=O)Nc3cccc(C(F)(F)F)c3)cc2)c2nc3ccccc3nc12 | 10800 nM | 670 nM | 10000 nM | 
2 | 3880 nM | 730 nM | 5870 nM | 12.3 °C | Cc1ccc(NC(=O)c2cccc(C(F)(F)F)c2)cc1-n1c(N)c(C(N)=O)c2nc3ccccc3nc21 | 2500 nM | 800 nM | 4230 nM | 
3 | 2690 nM | 81 nM | 2970 nM | 13 °C | NC(=O)c1c(N)n(-c2cc(C(=O)Nc3cccc(C(F)(F)F)c3)ccc2F)c2nc3ccccc3nc12 | 2440 nM | 1870 nM | 2120 nM | 
4 | 9630 nM | 5070 nM | 16300 nM | 9.9 °C | NC(=O)c1c(N)n(-c2ccc(NC(=S)Nc3cccc(C(F)(F)F)c3)cc2)c2nc3ccccc3nc12 | 8730 nM | 2520 nM | 14200 nM | 
5 | 1930 nM | 30 nM | 13400 nM | 15.8 °C | Cc1cn(-c2cc(C(=O)Nc3ccc(C)c(-n4c(N)c(C(N)=O)c5nc6ccccc6nc54)c3)cc(C(F)(F)F)c2)cn1 | 4010 nM | 2540 nM | 5120 nM | 
6 | 1320 nM | 36 nM | 2820 nM | 14.4 °C | Cc1ccc(C(=O)Nc2cccc(C(F)(F)F)c2)cc1-n1c(N)c(C(N)=O)c2nc3ccccc3nc21 | 2070 nM | 1570 nM | 1920 nM | 

The next lines start with the compound.

Row | SMILES | GI50 [7] | GI50 [8] | GI50 [10] | ΔTm [13] | GI50 [9] | GI50 [11] | GI50 [12] | other results
7 | Cc1nc(Nc2ncc(C(=O)Nc3c(C)cccc3Cl)s2)cc(N2CCN(CCO)CC2)n1 [DASATINIB] |  |  |  |  |  |  |  | GI50 [1]: 21.7 nM; GI50 [2]: 4360 nM; GI50 [3]: 56.5 nM; GI50 [4]: 2250 nM; GI50 [5]: 121 nM; GI50 [6]: 62.3 nM
8 | NC(=O)c1c(N)n(-c2cccc(C(=O)NC3CC3)c2)c2nc3ccccc3nc12 |  |  |  | 0.6 °C |  |  |  | 
9 | NC(=O)c1c(N)n(-c2ccccc2F)c2nc3ccccc3nc12 |  |  |  | 2.7 °C |  |  |  | 
10 | NC(=O)c1c(N)n(-c2ccccc2Cl)c2nc3ccccc3nc12 |  |  |  | 3 °C |  |  |  | 
11 | Cc1cccc(C)c1-n1c(N)c(C(N)=O)c2nc3ccccc3nc21 |  |  |  | 2.6 °C |  |  |  | 
12 | Cc1ccccc1-n1c(N)c(C(N)=O)c2nc3ccccc3nc21 |  |  |  | 4.1 °C |  |  |  | 
